Measured values taken from ChEMBL document CHEMBL1142155, “Human beta-defensins kill Candida albicans in an energy-dependent and salt-sensitive manner without causing membrane disruption” (2007).
The source made the active and inactive calls. The calls are words filed in the database; no cut-off is given here.

Columns and labels:
Candida albicans [1] = assay: Induction of membrane permeabilization in Candida albicans assessed as calcein release at 0.8 uM after 90 min; type: functional
Summary of the method: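 Early-stationary yeast washed in 10 mM NaPB, loaded at 10⁷/ml with 5 μM (final) calcein-AM for 2 h at room temperature, then washed four times; 10⁶ cells given 0.8 μM hBD-3 or 32 μM Hst 5. Fluorescence (ex 485/em 530 nm) read every 5 min for 90 min. Percent release = (I_r − I_bkg)/(I_int − I_bkg) × 100, where I_int comes from boiling 10 min. Mean ± SD of three experiments.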

Candida albicans [2] = assay: Induction of ATP efflux in Candida albicans CAF4-2 at 1 uM in presence of 1 mM sodium azide; type: functional, organism-based
Summary of the method: (§1)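 10⁴ C. albicans cells given 31 μM Hst 5 or 1 μM hBD-3, with or without 2 h pretreatment in 1 mM NaN₃. Extracellular ATP read by luminometry at 0, 5, 15, 30, 45 and 60 min. Values come from per-experiment ATP standard curves, as pmol ATP per 10⁴ cells.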

Candida albicans [3] = assay: Induction of ATP efflux in Candida albicans CAF4-2 at 1 uM; type: functional, organism-based; summary of the method: as §1

CC[C@H](C)C(NC(=O)CN)C(=O)N[C@H](C(=O)N[C@@H](CC(N)=O)C(=O)N[C@H](C(=O)N[C@@H](CC(C)C)C(=O)N[C@@H](CCC(N)=O)C(=O)N[C@@H](CCCCN)C(=O)N[C@@H](Cc1ccc(O)cc1)C(=O)N[C@@H](Cc1ccc(O)cc1)C(=O)N[C@@H](CS)C(=O)N[C@@H](CCCNC(=N)N)C(=O)N[C@H](C(=O)N[C@@H](CCCNC(=N)N)C(=O)NCC(=O)NCC(=O)N[C@@H](CCCNC(=N)N)C(=O)N[C@@H](CS)C(=O)N[C@@H](C)C(=O)N[C@H](C(=O)N[C@@H](CC(C)C)C(=O)N[C@@H](CO)C(=O)N[C@@H](CS)C(=O)N[C@@H](CC(C)C)C(=O)N1CCC[C@H]1C(=O)N[C@@H](CCCCN)C(=O)N[C@@H](CCC(=O)O)C(=O)N[C@@H](CCC(=O)O)C(=O)N[C@@H](CCC(N)=O)C(=O)N[C@H](C(=O)NCC(=O)N[C@@H](CCCCN)C(=O)N[C@@H](CS)C(=O)N[C@@H](CO)C(=O)N[C@H](C(=O)N[C@@H](CCCNC(=N)N)C(=O)NCC(=O)N[C@@H](CCCNC(=N)N)C(=O)N[C@@H](CCCCN)C(=O)N[C@@H](CS)C(=O)N[C@@H](CS)C(=O)N[C@@H](CCCNC(=N)N)C(=O)N[C@@H](CCCNC(=N)N)C(=O)N[C@@H](CCCCN)C(=O)N[C@@H](CCCCN)C(=O)O)[C@@H](C)O)[C@@H](C)CC)C(C)C)C(C)C)[C@@H](C)O)[C@@H](C)CC (stereo partly drawn)
Activity (Candida albicans [1]): 24.2% | Activity (Candida albicans [2]): inactive | Activity (Candida albicans [3]): Active
